Key:
Mus musculus [1] = assay: Percentage decrease in general motor activity with respect to vehicle-injected control in mice at a dose of 30 mg/kg after ip administration; type: functional; conditions: route intraperitoneal
[2] = Partition coefficient in octanol/water system was determined using [14C]-labeled compounds.; type: physicochemical
Mus musculus [3] = assay: Tested for the quanitity of [14C]-labeled (radioactivity) compound taken up into the brain following subcutaneous injection at a 36 mg/kg; type: functional
How it was run: (§1)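 Male Balb-c mice (20 ± 2 g) received ¹⁴C-labeled lipid (label on the GABA portion) sc, as diacetate salt or free amine, in 15% propylene glycol in water. Killed at 5 min; brain and liver weighed and homogenized in SDS/EDTA phosphate buffer (pH 7.6), then scintillation counted. nmol/g computed from total radioactivity. BPI = ([brain]/[liver]) × 100. Mean ± SD of three, or two, measurements.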

[4] = Brain-uptake index (BUI) was determined for the compound in rat; type: functional
How it was run: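 Rat carotid bolus: male Sprague-Dawley rats (200-300 g) under deep Nembutal anesthesia received a 0.15-mL bolus of ³H2O plus ¹⁴C-labeled compound in 0.01 M HEPES (pH 7.4) into the right carotid artery. Decapitated 5 s later; ipsilateral forebrain homogenized in SDS/urea/EDTA/phosphate buffer (pH 7.4). Duplicate aliquots counted by scintillation, corrected for quench and spillover. BUI = (¹⁴C/³H cpm) brain / (¹⁴C/³H cpm) injectate. Values uncorrected.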

[5] = Ratio of the amount in brain as a percent of that present in liver at 5 min is expressed as Brain penetration index (BPI); type: functional; how it was run: as §1
Mus musculus [6] = assay: Tested for the quanitity of [14C]-labeled (radioactivity) compound taken up into the liver following subcutaneous injection at a 36 mg/kg; type: functional; how it was run: as §1
Mus musculus [7] = assay: Tested for the quanitity of [14C]-labeled (radioactivity) compound taken up into the brain following subcutaneous injection; type: functional
Mus musculus [8] = assay: Tested for the quanitity of [14C]-labeled (radioactivity) compound taken up into the liver following subcutaneous injection; type: functional
Mus musculus [9] = assay: Tested for the quanitity of [14C]-labeled (radioactivity) compound taken up into the liver following subcutaneous injection at a 40 mg/kg; type: functional; how it was run: as §1
Mus musculus [10] = assay: Tested for the quanitity of [14C]-labeled (radioactivity) compound taken up into the brain following subcutaneous injection at a 40 mg/kg; type: functional; how it was run: as §1
Mus musculus [11] = assay: Tested for the quanitity of [14C]-labeled (radioactivity) compound taken up into the liver following subcutaneous injection at a 41 mg/kg; type: functional; how it was run: as §1
Mus musculus [12] = assay: Tested for the quanitity of [14C]-labeled (radioactivity) compound taken up into the brain following subcutaneous injection at a 41 mg/kg; type: functional; how it was run: as §1
[13] = Partition coefficient in octanol/water system was determined; type: physicochemical
Mus musculus [14] = assay: Tested for the quanitity of [14C]-labeled (radioactivity) compound taken up into the brain following subcutaneous injection at a 54 mg/kg; type: functional; how it was run: as §1
Mus musculus [15] = assay: Tested for the quanitity of [14C]-labeled (radioactivity) compound taken up into the liver following subcutaneous injection t a 54 mg/kg; type: functional; how it was run: as §1
Mus musculus [16] = assay: Tested for the quanitity of [14C]-labeled (radioactivity) compound taken up into the brain following subcutaneous injection at a 100 mg/kg; type: functional
Mus musculus [17] = assay: Tested for the quanitity of [14C]-labeled (radioactivity) compound taken up into the liver following subcutaneous injection at a 100 mg/kg; type: functional
Mus musculus [18] = assay: Tested for the quanitity of [14C]-labeled (radioactivity) compound taken up into the liver following subcutaneous injection at a 44 mg/kg; type: functional; how it was run: as §1
Mus musculus [19] = assay: Tested for the quanitity of [14C]-labeled (radioactivity) compound taken up into the brain following subcutaneous injection at a 44 mg/kg; type: functional; how it was run: as §1

Row | Structure (SMILES) | K [2] | Decrease (Mus musculus [1]) [%] | BUI [4] | BPI [5] [%] | further results
1 | CC/C=C/C/C=C/C/C=C/CCCCCCCC(=O)OCC(COC(=O)CCCN)OC(=O)CCCN (stereo in doubt; 3d) |  | 82.6 |  | 15 | Activity (Mus musculus [9]): 7.86 nM/g; Activity (Mus musculus [10]): 1.07 nM/g
2 | CCCCC/C=C/C/C=C/CCCCCCCC(=O)OCC(COC(=O)CCCN)OC(=O)CCCN (stereo in doubt; 3c (L2G2)) |  |  | 25.9 | 97 | Activity (Mus musculus [11]): 8 nM/g; Activity (Mus musculus [12]): 7.74 nM/g; K [13]: 4.2
3 | CCCCC/C=C/C/C=C/CCCCCCCC(=O)OCC(COC(=O)CCCN)OC(=O)CCCN (stereo in doubt; 3c) |  | 89.3 |  | 14 | Activity (Mus musculus [14]): 1.32 nM/g; Activity (Mus musculus [15]): 9.19 nM/g
4 | CC/C=C/C/C=C/C/C=C/CCCCCCCC(=O)OCC(COC(=O)CCCN)OC(=O)CCCN (stereo in doubt) |  |  | 31.5 | 75 | Activity (Mus musculus [16]): 2.81 nM/g; K [13]: 2.13; Activity (Mus musculus [17]): 3.79 nM/g
5 | CCCCCCCCCCCCCCCCCC(=O)OCC(COC(=O)CCCN)OC(=O)CCCN (stereo unspecified) | 8.6 | 62.1 | 45.1 | 28 | Activity (Mus musculus [18]): 6.92 nM/g; Activity (Mus musculus [19]): 1.89 nM/g

More lines, main results first:

Row | K [2] | Structure (SMILES) | Decrease (Mus musculus [1]) [%] | BUI [4] | BPI [5] [%] | further results
6 | 6 | CCCCCCCC/C=C/CCCCCCCC(=O)OCC(COC(=O)CCCN)OC(=O)CCCN (stereo unspecified) | 74 | 53.2 | 17 | Activity (Mus musculus [3]): 1.07 nM/g; Activity (Mus musculus [6]): 6.32 nM/g
7 | 0.004 | NCCCC(=O)O [GAMMA-AMINOBUTYRIC ACID] | 62.1 | 2 | 0.96 | Activity (Mus musculus [7]): 0.041 nM/g; Activity (Mus musculus [8]): 4.2 nM/g

— ChEMBL document CHEMBL1123830, “gamma-Aminobutyric acid esters. 3. Synthesis, brain uptake, and pharmacological properties of C-18 glyceryl lipid esters of GABA with varying degree of unsaturation” (J Med Chem, 1987)
